Assay results as given in ChEMBL document CHEMBL1140834, “Identifying the important structural elements of brominated furanones for inhibiting biofilm formation by Escherichia coli” (2008).
Active and inactive are the calls of the source. The rule behind the calls is not given here.

Experiments:
[1] = tested on: Escherichia coli; assay: Antibacterial activity against Escherichia coli at 60 ug/mL; type: functional, organism-based
[2] = tested on: Escherichia coli; assay: Inhibition of Escherichia coli biofilm formation at 60 ug/mL; type: functional
How it was run: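 DsRed-express-labeled E. coli biofilms were grown 24 h at 37 C on 316 L stainless steel coupons, with furanone added to the growth medium. Imaged by confocal microscopy. Biomass, surface coverage and mean thickness were calculated from the images and expressed relative to a no-furanone control. Four replicates.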

[3] = tested on: Escherichia coli; assay: Antibacterial activity against Escherichia coli RP437/pRSH103 assessed as reduction of colony forming unit at 40 ug/ml after 3 hrs; type: functional
How it was run: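 Viable counts (CFU/mL) taken before and after 3 h exposure at 37 C. A parallel culture given the same amount of ethanol (0.2%) served as negative control.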

[4] = tested on: Escherichia coli; assay: Antibacterial activity against Escherichia coli RP437/pRSH103 at 5 to 10 ug/ml; type: functional, organism-based
How it was run: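 Toxicity followed as growth curves. OD600 of E. coli cultures was monitored over time in LB medium with tetracycline, containing a range of furanone concentrations.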

SMILES | Activity [1] | inhibition at 60 µg/mL [2] [%] | CFU [3] [mL⁻¹] | Activity [4]
CC1=CC(C)OC1=O (centres undefined) | inactive | – | – | –
CC1=CC(=O)OC1=O | inactive | – | – | –
CC1=C(Br)/C(=C/Br)OC1=O | inactive | 75 | – | –
O=C1OC(=C(Br)Br)C=C1CBr | – | – | 390 | –
CC1=C(Br)C(C(Br)Br)OC1=O (centres undefined) | inactive | 19 | – | –
CC1=C(Br)C(Br)(C(Br)Br)OC1=O (centres undefined) | inactive | – | – | –
O=C1O/C(=C\Br)C(Br)=C1CBr | – | – | – | Active
CC1=CC(=C(Br)Br)OC1=O | inactive | 63 | – | –
O=C1OC(=C(Br)Br)C=C1C(Br)Br | inactive | 80 | – | –
COC1=CC(=O)OC1 | inactive | – | – | –
